The test system of experiment [1] is RAW264.7. Briefly: Cytotoxicity against LPS-stimulated mouse RAW264.7 cells by Griess method. In kind it is cell-based. In general terms: The Griess reaction detects nitrite, a stable product of nitric oxide.
Experiment [2] deals with RAW264.7. Kind of experiment: Inhibition of LPS-induced nitric oxide production in mouse RAW264.7 cells by Griess method. It counts as functional, cell-based. An outline of the steps: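 RAW 264.7 murine macrophages were grown in DMEM with 10% FBS, penicillin and streptomycin at 37 °C under 5% CO2, then stimulated with LPS for 24 h. Nitrite in the medium was measured by Griess reaction (sulfanilamide/naphthylethylenediamine, 10 min at room temperature, A550) against a NaNO2 standard curve. IC50 is the concentration giving a 50% decrease in NO; values are the mean of four independent experiments.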

For the molecule `C[C@H]1[C@H](C)CC[C@]2(C(=O)O)CC[C@]3(C)C(=CC[C@@H]4[C@@]5(C)CC[C@H](O[C@@H]6O[C@H](CO)[C@@H](O)[C@H](O)[C@H]6O)[C@@](C)(CO)[C@@H]5CC[C@]43C)[C@H]12`, the IC50 in the experiment with RAW264.7 [1] was 126 µM; in the experiment with RAW264.7 [2], 22.1 µM.

With `C[C@H]1[C@H](C)CC[C@]2(C(=O)O)CC[C@]3(C)C(=CC[C@@H]4[C@@]5(C)CC[C@H](O[C@@H]6OC[C@H](O)[C@H](O)[C@H]6O)[C@@](C)(CO)[C@@H]5CC[C@]43C)[C@H]12`, the IC50 in the experiment on RAW264.7 [1] is 124 µM; with RAW264.7 [2], 47.9 µM.

For the molecule `C[C@H]1[C@H](C)CC[C@]2(C(=O)O)CC[C@]3(C)C(=CC[C@@H]4[C@@]5(C)CC[C@H](O)[C@@](C)(CO)[C@@H]5CC[C@]43C)[C@H]12`, the IC50 was found to be 11 µM in the experiment on RAW264.7 [1] and 2.6 µM in the experiment with RAW264.7 [2].

Turning to `CC(=N)NCCCC[C@H](N)C(=O)O` [L-NIL], the results for the IC50 with RAW264.7 [1] and in the experiment with RAW264.7 [2] were above 200 µM and 18.6 µM, respectively.

As to `C[C@H]1[C@H](C)CC[C@]2(C(=O)O)CC[C@]3(C)C(=CC[C@@H]4[C@@]5(C)CC[C@H](O)C(C)(C)[C@@H]5CC[C@]43C)[C@H]12` [URSOLIC ACID], the IC50 in the experiment with RAW264.7 [1] is 58.5 µM; in the experiment on RAW264.7 [2], 46.9 µM.

The IC50 is the concentration needed to halve the response being measured.

The record behind these values is ChEMBL document CHEMBL1147223, “Saponins from Cussonia bancoensis and their inhibitory effects on nitric oxide production” (J Nat Prod, 2003).
